According to ChEMBL document CHEMBL3259666, “Discovery of a neuroprotective chemical, (S)-N-(3-(3,6-dibromo-9H-carbazol-9-yl)-2-fluoropropyl)-6-methoxypyridin-2-amine [(-)-P7C3-S243], with improved druglike properties” (J Med Chem, 2014):
pIC50: −log10 of the molar value. Active and inactive are the calls of the source. The rule behind the calls is not given here.

Tests used:
Mus musculus [1] = assay: Neuroprotective activity in wild type C57BL/J6 mouse assessed as survival of newborn hippocampal neurons at 10 uM, icv administered for 7 days by BrdU staining-based immunohistochemical analysis relative to vehicle-treated control; format: functional, organism-based
In short: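 Adult (12 week old) C57BL/J6 mice, environmentally deprived; compound infused via osmotic minipump into left lateral ventricle at 0.5 μL/h for 7 days. BrdU IP 50 mg kg–1 day–1 for 6 days during infusion; perfusion 24 h after last BrdU. BrdU+ cells in SGZ/dentate gyrus of contralateral hemisphere counted in every fifth 40 μm section, normalized to dentate gyrus volume; mean ± SEM.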

Mus musculus [2] = assay: Neuroprotective activity in substantia nigra of C57Bl/6 mouse neurogenesis model assessed as protection from MPTP-induced cell death in mature neurons at 10 mg/kg/day, ip bid administered for 21 days by immunohistochemical analysis relative to vehicle-treated control; format: functional; settings: route intraperitoneal
In short: (§1)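 MPTP model in adult male C57Bl/6 mice, individually housed 1 week. MPTP free base 30 mg/kg/day IP for 5 days. From day 6 (24 h after the last MPTP dose), compound or vehicle given IP twice daily for 21 days. Mice were then perfused with 4% paraformaldehyde. SNc sectioned at 30 μm intervals and every fourth section stained for TH (DAB, hematoxylin counterstain). TH+ cells counted blinded; mean ± SEM, compared with vehicle + MPTP.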

Mus musculus [3] = assay: Toxicity in C57Bl/6 mouse assessed as effect on behavior up to 40 mg/kg/day, ip bid administered for 21 days; format: organism-based; design: route intraperitoneal; settings: in vivo, 504 h
Mus musculus [4] = assay: Toxicity in C57Bl/6 mouse assessed as effect on weight up to 40 mg/kg/day, ip bid administered for 21 days; format: organism-based; design: route intraperitoneal; settings: in vivo, 504 h
Translocator protein = Translocator protein (Homo sapiens, UniProt P30536); assay: Inhibition of TSPO (unknown origin)
Mus musculus [5] = assay: Toxicity in C57Bl/6 mouse assessed as effect on appearance up to 40 mg/kg/day, ip bid administered for 21 days; format: organism-based; design: route intraperitoneal; settings: in vivo, 504 h
Mus musculus [6] = assay: Neuroprotective activity in substantia nigra of C57Bl/6 mouse neurogenesis model assessed as protection from MPTP-induced cell death in mature neurons at 5 mg/kg/day, ip bid administered for 21 days by immunohistochemical analysis relative to vehicle-treated control; format: functional, organism-based; in short: as §1

Chain of Translocator protein (P30536 whole entry): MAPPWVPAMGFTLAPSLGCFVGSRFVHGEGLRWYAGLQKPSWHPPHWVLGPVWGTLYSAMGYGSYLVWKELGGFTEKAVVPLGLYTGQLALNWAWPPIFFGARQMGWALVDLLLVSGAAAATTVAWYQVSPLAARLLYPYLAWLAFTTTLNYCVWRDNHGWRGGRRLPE

SMILES	Activity (Mus musculus [1])	Activity (Mus musculus [2]) [%]	Activity (Mus musculus [3])	Activity (Mus musculus [4])	pIC50 (Translocator protein)	Activity (Mus musculus [5])	Activity (Mus musculus [6])
NCC(O)Cn1c2ccc(Br)cc2c2cc(Br)ccc21 (stereo not given)	Active						
OC(CNc1ccccc1)Cn1c2ccc(Br)cc2c2cc(Br)ccc21 (stereo not given)	Active						
NCC(F)Cn1c2ccc(Br)cc2c2cc(Br)ccc21 (stereo not given)	Active						
COc1cccc(NCC(F)Cn2c3ccc(Br)cc3c3cc(Br)ccc32)c1 (stereo not given)	Active	75	Non-toxic	Non-toxic	5.70	Non-toxic	Active
